Calls of active or inactive are those of the source. No cut-off for these calls is given here.
Assays:
Escherichia coli [1] = assay: Inhibition of Escherichia coli topoisomerase 4 assessed as DNA relaxation activity
How it was run: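 ATP-dependent relaxation assay. Topo IV at 5 nM with supercoiled DNA (400 ng) at 37 °C, with peptide titrated at fixed enzyme and DNA. Value is IC100, the minimum concentration completely inhibiting relaxation.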

Escherichia coli [2] = assay: Inhibition of Escherichia coli DNA-gyrase assessed as DNA supercoiling activity
How it was run: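 Peptide titrated into a fixed amount of enzyme and DNA. Gyrase at 3.4 nM with relaxed DNA substrate (500 ng), 37 °C for 1 h, which fully negatively supercoils the substrate without inhibitor. Value is IC100, the lowest peptide concentration giving complete inhibition of supercoiling.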

Row | SMILES | IC100 (Escherichia coli [1]) | IC100 (Escherichia coli [2]) | Activity (Escherichia coli [2]) | Activity (Escherichia coli [1])
1 | CC[C@H](C)[C@H](NC(=O)CNC(=O)[C@H](Cc1c[nH]c2ccccc12)NC(=O)[C@H](Cc1ccccc1)NC(=O)[C@H](CCSC)NC(=O)[C@H](CC(C)C)NC(=O)[C@H](CC(N)=O)NC(=O)[C@@H](NC(=O)[C@H](C)NC(=O)[C@H](CC(N)=O)NC(=O)[C@H](CCCCN)NC(=O)[C@@H](NC(=O)[C@H](CC(=O)O)NC(=O)[C@H](CC(N)=O)NC(=O)[C@H](CCC(=O)O)NC(=O)[C@H](CCCNC(=N)N)NC(=O)[C@H](Cc1cnc[nH]1)NC(=O)[C@H](CO)NC(=O)CCCCCNC(=O)[C@H](CC(C)C)NC(=O)[C@H](CCC(=O)O)NC(=O)[C@H](CCCNC(=N)N)NC(=O)[C@H](CO)NC(=O)[C@@H](NC(=O)[C@H](CCCCN)NC(=O)[C@H](CC(=O)O)NC(=O)[C@H](CO)NC(=O)[C@H](CC(C)C)NC(=O)[C@H](CC(C)C)NC(=O)[C@H](CCCNC(=N)N)NC(=O)CCCCCNC(=O)[C@H](CCCCN)NC(=O)[C@H](Cc1ccc(O)cc1)NC(=O)[C@@H](NC(=O)[C@H](Cc1ccc(O)cc1)NC(=O)[C@@H](NC(=O)[C@H](CCCCN)NC(=O)[C@H](Cc1ccccc1)NC(=O)[C@H](CCC(N)=O)NC(=O)[C@@H](N)CCSC)C(C)C)[C@@H](C)O)C(C)C)[C@@H](C)CC)[C@@H](C)CC)C(=O)O | 5 µM | 10 µM | – | –
2 | CC[C@H](C)[C@H](NC(=O)[C@H](CCC(=O)O)NC(=O)[C@H](Cc1c[nH]c2ccccc12)NC(=O)[C@H](Cc1ccccc1)NC(=O)[C@H](CCSC)NC(=O)[C@H](CC(C)C)NC(=O)[C@H](CC(N)=O)NC(=O)[C@@H](NC(=O)[C@H](C)NC(=O)[C@H](CC(N)=O)NC(=O)[C@H](CCCCN)NC(=O)[C@@H](NC(=O)[C@H](CC(=O)O)NC(=O)[C@H](CC(N)=O)NC(=O)[C@H](CCC(=O)O)NC(=O)[C@H](CCCNC(=N)N)NC(=O)[C@H](Cc1cnc[nH]1)NC(=O)[C@H](CO)NC(=O)CCCCCNC(=O)[C@H](CC(C)C)NC(=O)[C@H](CCC(=O)O)NC(=O)[C@H](CCCNC(=N)N)NC(=O)[C@H](CO)NC(=O)[C@@H](NC(=O)[C@H](CCCCN)NC(=O)[C@H](CC(=O)O)NC(=O)[C@H](CO)NC(=O)[C@H](CC(C)C)NC(=O)[C@H](CC(C)C)NC(=O)[C@H](CCCNC(=N)N)NC(=O)CCCCCNC(=O)[C@H](CCCCN)NC(=O)[C@H](Cc1ccc(O)cc1)NC(=O)[C@@H](NC(=O)[C@H](Cc1ccc(O)cc1)NC(=O)[C@@H](NC(=O)[C@H](CCCCN)NC(=O)[C@H](Cc1ccccc1)NC(=O)[C@H](CCC(N)=O)NC(=O)[C@@H](N)CCSC)C(C)C)[C@@H](C)O)C(C)C)[C@@H](C)CC)[C@@H](C)CC)C(=O)O | 5 µM | – | inactive | –
3 | CC[C@H](C)[C@H](NC(=O)CNC(=O)[C@H](Cc1c[nH]c2ccccc12)NC(=O)[C@H](Cc1ccccc1)NC(=O)[C@H](CCSC)NC(=O)[C@H](CC(C)C)NC(=O)[C@H](CC(N)=O)NC(=O)[C@@H](NC(=O)[C@H](C)NC(=O)[C@H](CC(N)=O)NC(=O)[C@H](CCCCN)NC(=O)[C@@H](NC(=O)[C@H](CC(=O)O)NC(=O)[C@H](CC(N)=O)NC(=O)[C@H](CCC(=O)O)NC(=O)[C@H](CCCNC(=N)N)NC(=O)[C@H](Cc1cnc[nH]1)NC(=O)[C@@H](N)CO)[C@@H](C)CC)[C@@H](C)CC)C(=O)O | 15 µM | 60 µM | – | –
4 | CC[C@H](C)[C@H](NC(=O)CNC(=O)[C@H](Cc1c[nH]c2ccccc12)NC(=O)[C@H](Cc1ccccc1)NC(=O)[C@H](CCSC)NC(=O)[C@H](CC(C)C)NC(=O)[C@H](CC(N)=O)NC(=O)[C@@H](NC(=O)[C@H](C)NC(=O)[C@H](CC(N)=O)NC(=O)[C@H](CCCCN)NC(=O)[C@@H](NC(=O)[C@H](CC(=O)O)NC(=O)[C@H](CC(N)=O)NC(=O)[C@H](CCC(=O)O)NC(=O)[C@H](CCCNC(=N)N)NC(=O)[C@H](Cc1cnc[nH]1)NC(=O)[C@H](CO)NC(=O)CCCCCNC(=O)[C@H](CCCCN)NC(=O)[C@H](Cc1ccc(O)cc1)NC(=O)[C@@H](NC(=O)[C@H](Cc1ccc(O)cc1)NC(=O)[C@@H](NC(=O)[C@H](CCCCN)NC(=O)[C@H](Cc1ccccc1)NC(=O)[C@H](CCC(N)=O)NC(=O)[C@@H](N)CCSC)C(C)C)[C@@H](C)O)[C@@H](C)CC)[C@@H](C)CC)C(=O)O | 15 µM | 40 µM | – | –
5 | CC[C@H](C)[C@H](NC(=O)CNC(=O)[C@H](Cc1c[nH]c2ccccc12)NC(=O)[C@H](Cc1ccccc1)NC(=O)[C@H](CCSC)NC(=O)[C@H](CC(C)C)NC(=O)[C@H](CC(N)=O)NC(=O)[C@@H](NC(=O)[C@H](C)NC(=O)[C@H](CC(N)=O)NC(=O)[C@H](CCCCN)NC(=O)[C@@H](NC(=O)[C@H](CC(=O)O)NC(=O)[C@H](CC(N)=O)NC(=O)[C@H](CCC(=O)O)NC(=O)[C@H](CCCNC(=N)N)NC(=O)[C@H](Cc1cnc[nH]1)NC(=O)[C@H](CO)NC(=O)[C@H](CC(C)C)NC(=O)[C@H](CC(=O)O)NC(=O)[C@H](C)NC(=O)[C@@H](NC(=O)[C@H](CCC(=O)O)NC(=O)[C@H](CCC(=O)O)NC(=O)CNC(=O)[C@@H](NC(=O)[C@@H](NC(=O)[C@H](CO)NC(=O)[C@@H](NC(=O)[C@@H]1CCCN1C(=O)[C@@H](NC(=O)[C@H](CO)NC(=O)[C@H](C)NC(=O)[C@@H](N)CCSC)C(C)C)C(C)C)C(C)C)[C@@H](C)CC)C(C)C)[C@@H](C)CC)[C@@H](C)CC)C(=O)O | – | – | inactive | inactive

From ChEMBL document CHEMBL1152267, “Peptides based on CcdB protein as novel inhibitors of bacterial topoisomerases” (Bioorg Med Chem Lett, 2008)
